Screening results: PubChem, several laboratories
TNAP inh no acc – human TNAP enzyme inhibitors, primary screen, biochemical, luminescent, no phosphate acceptor, uHTS; Alkaline phosphatase, tissue-nonspecific isozyme (Homo sapiens), P05186; purified TNAP, CDP-star luminescence, 30 min; inhibition, % at 20 µM; actives 0.26% (n = 200,000);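 active means tissue-nonspecific alkaline phosphatase inhibition above about 50% at 20 µM in the single-dose screen, limit read from the data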;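 further: 0% = DMSO negative control and 100% = EDTA positive control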
Target sequence (P05186 whole entry, looked up): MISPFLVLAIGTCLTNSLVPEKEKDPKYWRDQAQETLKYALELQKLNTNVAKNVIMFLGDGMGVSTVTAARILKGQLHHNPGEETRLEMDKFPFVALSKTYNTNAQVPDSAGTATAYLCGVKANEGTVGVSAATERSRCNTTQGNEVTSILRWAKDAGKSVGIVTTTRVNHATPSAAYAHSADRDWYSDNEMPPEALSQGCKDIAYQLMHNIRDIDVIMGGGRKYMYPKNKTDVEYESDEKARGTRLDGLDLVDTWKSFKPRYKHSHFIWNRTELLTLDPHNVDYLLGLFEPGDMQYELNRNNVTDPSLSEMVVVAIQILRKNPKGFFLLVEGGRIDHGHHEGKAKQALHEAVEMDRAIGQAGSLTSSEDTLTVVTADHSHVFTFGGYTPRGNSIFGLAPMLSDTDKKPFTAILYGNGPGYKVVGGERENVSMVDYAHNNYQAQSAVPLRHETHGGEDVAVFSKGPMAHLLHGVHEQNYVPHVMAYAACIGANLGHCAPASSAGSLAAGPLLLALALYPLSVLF
Yeast lifespan up – compounds extending yeast replicative lifespan, primary screen, S. cerevisiae, OD615 | S. cerevisiae growth with nicotinamide; deaD strain in restrictive glucose medium | inhibition of the nicotinamide effect, % at 10 µM | actives 0.68% (n = 130,000) | AID 775, 2007;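 active means inhibition above a set limit, placed 3 SD over the median of all compounds, cut at about 26% in these data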;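 further: 0% = nicotinamide-treated wells and 100% = cells grown without nicotinamide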
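assay system = DeaD-strain S. cerevisiae | buffer or medium = restrictive glucose medium | reagent = 1.5 mM nicotinamide | compound = 10 µM single point, 0.25% DMSO | incubation = 48 h compound exposure at 30 °C, humidified | signal = OD615 measurement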
TNAP inh hiacc – human TNAP enzyme inhibitors, primary screen, biochemical, luminescent, high phosphate acceptor level, uHTS. Alkaline phosphatase, tissue-nonspecific isozyme (Homo sapiens), P05186. AID 1135, 2008. inhibition, % at 20 µM. purified TNAP, CDP-star luminescence, 1 M DEA. actives 0.03% (n = 200,000);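 active means over 50% inhibition of tissue-nonspecific alkaline phosphatase at 20 µM in the single-dose screen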;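 further: plate controls were DMSO wells for no effect and EDTA-quenched wells as full inhibition for full effect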
RAM inhibit – inhibitors of the yeast RAM network, primary screen, dse1pr::URA3 reporter, 5-FOA selection; inhibition, % at 50 µM; actives 1.8% (n = 190,000); S. cerevisiae dse1pr::URA3 reporter, 5-FOA growth OD615, 2 d; analog-sensitive cbk1-as2 kinase mutant strain;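 active means inhibition above a set limit, 3 SD over mean compound inhibition, cut at about 8.4% in these data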;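 further: 0% = DMSO-only wells with no growth and 100% = 10 µM 1-NA-PP1 full growth; inhibition rescues growth on 5-FOA so higher OD means more RAM inhibition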
TNAP act hiacc – TNAP activators at high phosphate acceptor level, primary screen, biochemical, luminescence, uHTS; activation factor at 20 µM; 200,000 tested, under 10 active; AID 1136, 2008; purified TNAP, CDP-star luminescence, 1 M DEA, 30 min; hits give high values; 0 = EDTA background, 1 = DMSO-only activity;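 active means activation factor at least 2 at 20 µM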
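Test system – human TNAP · Doses – 20 µM single point · Incubation – 30 min, room temperature · Signal – luminescent substrate turnover signal · Read-out basis – activation factor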
BB579 growth dn – growth inhibitors of yeast BB579 in restrictive medium, primary screen, yeast lifespan-shortening project, S. cerevisiae | OD615, 48 h | inhibition, % at 10 µM | actives 0.51% (n = 140,000) | AID 804, 2007;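 active means inhibition above a set limit, 3 SD over the mean compound inhibition, cut at about 44% in these data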
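controls = amphotericin B 10 µg/mL, positive | assay system = DeaD yeast strain BB579 | schedule = 48 h compound exposure at 30 °C after 4 h preincubation | detection = OD615 turbidity measurement | medium = restrictive CSMM-D medium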
Active calls of the source: *; . = no result given. An excerpt weighted towards active compounds, which were near 2.8% of everything screened.

SMILES | TNAP inh no acc | Yeast lifespan up | TNAP inh hiacc | RAM inhibit | TNAP act hiacc | BB579 growth dn
N#CC(c1cccc(Cl)c1)c1ccc2c(C(F)(F)F)cc(C(F)(F)F)nc2n1 (stereo unspecified) | 14.4 | -10.6 | 16.0 | 4.4 | 0.8 | 63.5*
CCc1ccc(C(=O)NCc2cnn(C)c2)s1 | -6.0 | . | -3.6 | 0.6 | 1 | .
CCCCCC(=O)N/N=C(\C)c1ccccn1 | -10.2 | -17.5 | -0.6 | 0.7 | 1 | -22.2
COc1ccccc1Oc1c(C)oc2cc(OC(=O)c3ccco3)ccc2c1=O | -7.4 | 18.1 | -4.6 | 2.5 | 1 | -47.2
CCOc1ccc(/C=C/C(O)=C2/C(=O)NC3(C)CC2c2ccccc2O3)cc1OC (stereo unspecified) | 5.3 | . | 4.6 | 3.2 | 1 | .
Cc1cc(NC(=O)c2cc(C(C)C)on2)nn1Cc1ccc(Cl)cc1 | 25.9 | -6.3 | -7.3 | 9.3* | 1.1 | -37.0
CC1=NN(c2nc(-c3ccc(C)cc3)cs2)C(=O)C1N=Nc1ccc2ccccc2c1 (stereo unspecified) | 3.5 | -1.5 | 24.7 | 10.6* | 0.8 | -45.0
Cc1ccc(C)c(NC(=O)/C(C#N)=C/c2ccc(Sc3nncn3C)c([N+](=O)[O-])c2)c1 | 1.0 | 2.1 | 7.6 | 2.3 | 0.9 | -32.5
CC1=NN(c2ccccc2)C(=O)/C1=C/C=C/c1ccccc1 | -1.0 | 1.6 | 3.0 | 7.2 | 1 | -19.8
CCOc1cc(-c2nc(-c3ccc(OC)cc3)no2)cc(OCC)c1OCC | -4.9 | 5.1 | -3.1 | 9.6* | 1 | -63.0
CCOc1ccc(C(=O)Nc2c3c(nn2-c2ccc(C)cc2)CS(=O)C3)cc1OCC (stereo unspecified) | -13.3 | 3.9 | -6.7 | 9.6* | 1.1 | -26.2
COc1ccc(-c2nnc(SCC(=O)Nc3cc(S(=O)(=O)N4CCCCC4)ccc3Cl)n2N)cc1 | -5.4 | -3.7 | -0.9 | 4.5 | 1 | -7.6
O=[N+]([O-])c1ccc(C2CCCC/C2=N/OCc2ccccc2F)c([N+](=O)[O-])c1 (stereo unspecified) | 0.1 | -4.6 | 4.6 | 8.3 | 1 | -34.4
Cc1ccc(NC2=C(Cl)C(=O)OC2NC(=O)c2ccccc2)cc1 (stereo unspecified) | -1.6 | . | -2.2 | 9.3* | 1 | -13.9
CCOC(=O)N=Nc1c(O)n(Cc2ccccc2)c2ccccc12 | -3.0 | . | 2.5 | 10.5* | 1 | .
Cn1c(CCNC(=O)c2ccc(Cl)c(Cl)c2)nnc1SCc1ccc(Cl)c(Cl)c1 | -5.4 | 3.8 | -2.4 | 8.8* | 1 | -73.2
Cc1cc(C(=O)COC(=O)c2ccc[nH]c2=O)c(C)n1-c1ccc(F)cc1 | -13.8 | 17.0 | 0.0 | -1.0 | 1 | 53.8*
COC(=O)COc1ccc(/C=N/NC(=O)c2ccc(N(Cc3ccccc3)S(C)(=O)=O)cc2)cc1 | -3.8 | -1.5 | 5.2 | 0.5 | 0.9 | -16.2
Fc1ccc(-c2csc3ncnc(N4CCc5ccccc5C4)c23)cc1 | -4.2 | -2.0 | 0.5 | 9.1* | 1 | -57.5
COc1ccc(-c2cc(C(F)(F)F)nc(SCCC(=O)N3CCCC3)n2)cc1 | 0.5 | . | -0.1 | 8.8* | 1 | -30.3
CC(=O)Nc1cccc(/C(C)=N\NC(=O)c2ccc(Cn3nc([N+](=O)[O-])c(Cl)c3C)o2)c1 | -7.0 | -0.3 | -2.8 | 2.1 | 1 | -19.2
COc1ccc(CCNC(=O)COc2ccc(S(=O)(=O)NC3CCCCC3)cc2Cl)cc1 | 4.7 | -0.1 | -2.2 | 10.0* | 1 | -30.7
CSCCC(NC(=O)c1ccc([N+](=O)[O-])cc1Cl)C(=O)OCC(=O)NCC(F)(F)F (stereo unspecified) | 19.7 | 4.2 | 5.7 | 0.4 | 0.9 | -6.5
Cc1ccc(-c2nc(CN(Cc3c(C)nn(C)c3C)C(C)C)c(C)o2)o1 | -3.7 | . | -1.5 | -0.5 | 1 | .
O=C(/C(=C/c1ccc(Cl)cc1)c1nc2ccccc2[nH]1)c1cccs1 | -2.8 | 31.3* | -1.8 | 0.1 | 1 | -25.4
C/C(=N\Nc1ccc(Cl)cc1)c1ccccn1 | -3.2 | -16.6 | -2.4 | 0.0 | 1 | 92.0*
